Bioassay records as filed in PubChem.
OX1R antag-1 = human HCRTR1 antagonism; actives 0.43% (n = 330,000); AID 434989; CHO/OX1R cells, Fluo-8 calcium fluorescence, orexin A; inhibition, % at 5 µM; O43613;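 active means inhibition above its plate's threshold, mean inhibition of all tested compounds on the plate plus 3 SD, cut at about 37% in these data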;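 further: 0% = orexin A challenge wells and 100% = SB-334867-A antagonist wells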
CHO parental Ca = counter-screen for OX1R antagonists: effect in parental CHO cells | parental CHO-K1, ATP-induced calcium, Fluo-8 fluorescence | inhibition, % at 5.6 µM | actives 0.63% (n = 330,000) | AID 463079;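 active means inhibition above that plate's mean sample inhibition plus 3 SD, cut at about 26% in these data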;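 further: 0% = ATP-challenged DMSO wells and 100% = DMSO wells without ATP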
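Assay system – parental CHO cells · Reagent – ATP stimulus · Detection – intracellular calcium via Fluo-8 no-wash fluorescent dye · Evaluation – percent inhibition of ATP-evoked calcium rise, normalized to controls · Controls – ATP wells versus no-ATP DMSO wells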
OXTR ag = human OXTR agonism; P30559; CHO-OTR cells, Fluo-8 calcium fluorescence; normalized: DMSO 0%, oxytocin 100%; activation, % at 3 µM; actives 0.32% (n = 320,000);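 active means activation above the mean of all tested compounds plus 3 SD, cutoff set per screening run, cut at about 20% in these data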;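 further: peak over basal fluorescence ratio from a 100 s FLIPR kinetic read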
OXTR potentiate = potentiators of human oxytocin receptor; P30559; CHO-OTR cells, Fluo-8 calcium fluorescence, potentiator mode; 0% = oxytocin EC15, 100% = EC100; activation, % at 3 µM; actives 0.061% (n = 320,000);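 active means activation above that plate's cutoff, the mean activation of tested compounds plus 3 SD, cut at about 6.6% in these data, passing the limit was not always enough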;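 further: 100% uses oxytocin at 75 nM as the full agonist control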
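assay system = CHO-OTR cells, human receptor | schedule = compound 6 min at room temperature before oxytocin, 100 s read | detection = Fluo-8 intracellular calcium fluorescence, ex 470-495, em 515-575 nm | evaluation = normalized max/min fluorescence ratio, % activation | control set = EC15 oxytocin alone as 0%, 75 nM oxytocin (EC100) as 100%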
V1aR counter = counter-screen for oxytocin receptor agonists: human V1a receptor agonists | P37288 | CHO-V1R cells, Fluo-8 calcium fluorescence, agonist mode; 0% DMSO, 100% 3 nM vasopressin | activation, % at 3 µM | actives 0.25% (n = 320,000);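 active means activation above the mean activation of all tested compounds plus 3 SD, per screening run, cut at about 20% in these data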;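 further: signal is peak over basal fluorescence ratio across a 100 second FLIPR read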
Target sequence (P37288 whole entry, looked up): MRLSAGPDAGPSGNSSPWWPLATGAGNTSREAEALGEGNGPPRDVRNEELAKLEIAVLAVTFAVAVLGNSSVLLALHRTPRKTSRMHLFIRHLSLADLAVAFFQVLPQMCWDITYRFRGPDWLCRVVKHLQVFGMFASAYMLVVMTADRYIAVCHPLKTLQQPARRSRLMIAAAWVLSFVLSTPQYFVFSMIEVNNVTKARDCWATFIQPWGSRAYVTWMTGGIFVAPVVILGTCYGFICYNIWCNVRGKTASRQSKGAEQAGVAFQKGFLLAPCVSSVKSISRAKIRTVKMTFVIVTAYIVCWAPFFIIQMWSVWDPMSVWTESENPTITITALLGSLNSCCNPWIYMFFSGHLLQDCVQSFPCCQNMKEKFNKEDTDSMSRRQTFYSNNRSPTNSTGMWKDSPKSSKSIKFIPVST
OX1R antag-2 = blocks the human orexin 1 receptor; OX1R-expressing cells, FRET antagonist read-out; inhibition, % at 6.6 µM; actives 1.8% (n = 330,000); in the data active means inhibition mostly above about 38%, no sharp cut-off; inactive means mostly below about 40%;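 further: 0% = agonist challenge alone and 100% = reference antagonist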
OX1R Ca confirm = OX1R (human) antagonism, confirmed. shares compounds with OX1R antag-1. CHO/OX1R cells, orexin A calcium Fluo-8 fluorescence. inhibition, % at 5 µM. actives 38% (n = 1,100); in the data active means inhibition above about 29%;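 further: 0% = agonist challenge alone and 100% = reference antagonist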
CHO Ca triplic = counter-screen for OX1R antagonists: effect in parental CHO cells. shares compounds with OX1R antag-1. parental CHO-K1, ATP-induced calcium, Fluo-8 fluorescence. inhibition, % at 5.6 µM. actives 9.3% (n = 1,100). AID 492965;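 active means inhibition above a per-plate limit, the mean inhibition of that plate's test compounds plus 3 SD, cut at about 25% in these data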;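 further: 0% = ATP challenge with DMSO and 100% = DMSO without ATP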
OX1R HTRF conf = confirmation of human orexin 1 receptor antagonists, HTRF format | AID 492964 | inhibition, % at 6.6 µM | actives 49% (n = 1,800) | OX1R-expressing cells, HTRF antagonist assay | shares compounds with OX1R antag-2; in the data active means inhibition above about 55%;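 further: CHO cells expressing OX1R stimulated with orexin A at about EC80; 0% = agonist challenge alone and 100% = reference antagonist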
CHO-K1 HTRF = counter-screen for OX1R antagonists: effect in parental CHO-K1 cells | HTRF counterscreen | AID 493232 | inhibition, % at 6.6 µM | actives 48% (n = 1,800) | shares compounds with OX1R antag-2; in the data active means inhibition above about 17%;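 further: 0% = agonist challenge with vehicle and 100% = vehicle alone without agonist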
Numbers without * were called inactive. The list is not random: actives were taken first. Their share in the collection is about 2.7%.

How did Cn1c(=O)c(C(=O)COC(=O)c2cc(-c3ccco3)nc3ccccc23)c(N)n(CC2CC2)c1=O do in these assays?
OX1R antag-1: 37; CHO parental Ca: 8; OXTR ag: 0; OXTR potentiate: -14; V1aR counter: 0; OX1R antag-2: 69*; OX1R Ca confirm: 26; CHO Ca triplic: -4; OX1R HTRF conf: 64*; CHO-K1 HTRF: 3

How did Cc1ccc(NC(=O)c2ccc3ccccc3n2)nc1 do in these assays?
OX1R antag-1: 39; CHO parental Ca: -19; OXTR ag: -2; OXTR potentiate: -1; V1aR counter: -1; OX1R antag-2: 87*; OX1R Ca confirm: 38*; CHO Ca triplic: -12; OX1R HTRF conf: 97*; CHO-K1 HTRF: -3

How did CC(NS(=O)(=O)c1ccc(OCC(=O)Nc2cccc([N+](=O)[O-])c2)cc1)c1ccccc1 (stereo unspecified) do in these assays?
OX1R antag-1: 54*; CHO parental Ca: 46; OXTR ag: 14; OXTR potentiate: -10; V1aR counter: 10; OX1R antag-2: 66*; OX1R Ca confirm: 60*; CHO Ca triplic: 18; OX1R HTRF conf: 69*; CHO-K1 HTRF: 8

What do the screens show for `O=C(COC(=O)c1ccc([N+](=O)[O-])s1)NC(c1ccccc1)c1ccccc1`?
OX1R antag-1: -28; CHO parental Ca: -20; OXTR ag: -2; OXTR potentiate: -8; V1aR counter: -1; OX1R antag-2: 49

What do the screens show for `COc1ccccc1NC(=O)c1cc2c(CO)cnc(C)c2oc1=Nc1cc(OC)c(OC)c(OC)c1`?
OX1R antag-1: -28; CHO parental Ca: -19; OXTR ag: -1; OXTR potentiate: -7; V1aR counter: -1; OX1R antag-2: 11

Results for COc1cccc(CC(NC(C)=O)C(=O)NC2CCN(S(=O)(=O)c3ccc(C)cc3)CC2)c1OC (stereo unspecified) ?
OX1R antag-1: -11; CHO parental Ca: -2; OXTR ag: 2; OXTR potentiate: -8; V1aR counter: 0; OX1R antag-2: 11

How did CCn1c2ccccc2c2cc(NC(=O)c3cccc(OC)c3OC)ccc21 do in these assays?
OX1R antag-1: 64*; CHO parental Ca: 7; OXTR ag: -2; OXTR potentiate: -11; V1aR counter: 1; OX1R antag-2: 87*; OX1R Ca confirm: 74*; CHO Ca triplic: -3; OX1R HTRF conf: 91*; CHO-K1 HTRF: 14

What do the screens show for `Cn1c(N)c(C(=O)COC(=O)c2ccc3c(c2)OCCO3)c(=O)n(C)c1=O`?
OX1R antag-1: -10; CHO parental Ca: -6; OXTR ag: 0; OXTR potentiate: -5; V1aR counter: 1; OX1R antag-2: 9

What do the screens show for `O=C(C[C@H]1C/C=C\C[C@@H](Cc2ccc(F)cc2)C(=O)OC[C@H]2CCCN2C1=O)NCCO`?
OX1R antag-1: -17; CHO parental Ca: 2; OXTR ag: 0; OXTR potentiate: 2; V1aR counter: 1; OX1R antag-2: 8

What do the screens show for `CCn1c2ccccc2c2cc(NC(=O)c3cc(OC)cc(OC)c3)ccc21`?
OX1R antag-1: 81*; CHO parental Ca: -15; OXTR ag: -1; OXTR potentiate: -5; V1aR counter: 0; OX1R antag-2: 85*; OX1R Ca confirm: 96*; CHO Ca triplic: -13; OX1R HTRF conf: 89*; CHO-K1 HTRF: -11

How did COc1ccc(-c2nc3ccccc3s2)cc1O do in these assays?
OX1R antag-1: 85*; CHO parental Ca: -5; OXTR ag: 5; OXTR potentiate: -8; V1aR counter: 3; OX1R antag-2: 112*; OX1R Ca confirm: 37*; CHO Ca triplic: -2; OX1R HTRF conf: 98*; CHO-K1 HTRF: -5

How did O=C(N/N=C/c1c[nH]c2ccccc12)c1ccc(Br)cc1 do in these assays?
OX1R antag-1: -10; CHO parental Ca: -6; OXTR ag: 1; OXTR potentiate: -7; V1aR counter: 0; OX1R antag-2: 4

What do the screens show for `Cc1ccc(-c2c(C)sc(NC(=O)C3C4CCC(O4)C3C(=O)O)c2C(=O)OC(C)C)cc1` (stereo unspecified)?
OX1R antag-1: 52*; CHO parental Ca: -12; OXTR ag: -1; OXTR potentiate: -12; V1aR counter: 0; OX1R antag-2: 78*; OX1R Ca confirm: 7; CHO Ca triplic: 3; OX1R HTRF conf: 60*; CHO-K1 HTRF: 9

Results for CCOc1ccc(S(=O)(=O)N2CCN(C(=O)CCC(=O)N3CCOCC3)CC2)cc1 ?
OX1R antag-1: -5; CHO parental Ca: -19; OXTR ag: 0; OXTR potentiate: 3; V1aR counter: -1; OX1R antag-2: 15

What do the screens show for `CC(Oc1ccc(F)cc1)C(O)CCN(C)C` (stereo unspecified)?
OX1R antag-1: -18; CHO parental Ca: 0; OXTR ag: 1; OXTR potentiate: -2; V1aR counter: 0; OX1R antag-2: 4

Results for CSc1cccc(N2CC(C(=O)NCCN3C(=O)S/C(=C\c4cccnc4)C3=O)CC2=O)c1 (stereo unspecified) ?
OX1R antag-1: 33; CHO parental Ca: -10; OXTR ag: -1; OXTR potentiate: -7; V1aR counter: -2; OX1R antag-2: 145*; OX1R Ca confirm: 67*; CHO Ca triplic: -6; OX1R HTRF conf: 112*; CHO-K1 HTRF: 33*

Results for COc1ccc(OC)c(S(=O)(=O)Nc2cccc3ccccc23)c1 ?
OX1R antag-1: -6; CHO parental Ca: -48; OXTR ag: 1; OXTR potentiate: -8; V1aR counter: 0; OX1R antag-2: 29

How did Cc1cc(N(C)C)ccc1N=Nc1ccc2ncccc2c1 do in these assays?
OX1R antag-1: -3; CHO parental Ca: -32; OXTR ag: -1; OXTR potentiate: -4; V1aR counter: -2; OX1R antag-2: 83*; OX1R HTRF conf: 75*; CHO-K1 HTRF: 10

Results for CCN1C(N(C)CCc2cccs2)=N[C@@H](c2ccccc2)C(C(=O)OC)=C1C ?
OX1R antag-1: -22; CHO parental Ca: -15; OXTR ag: 1; OXTR potentiate: -6; V1aR counter: 0; OX1R antag-2: 13

Results for O=C(Nc1nnc(-c2ccc(Cl)cc2)o1)c1nc2ccccc2s1 ?
OX1R antag-1: 32; CHO parental Ca: -3; OXTR ag: 5; OXTR potentiate: -7; V1aR counter: 6; OX1R antag-2: -2; OX1R Ca confirm: -4; CHO Ca triplic: 4
